Results published in ChEMBL document CHEMBL3758148, “4-Phenylpyridin-2-one Derivatives: A Novel Class of Positive Allosteric Modulator of the M1 Muscarinic Acetylcholine Receptor” (J Med Chem, 2016).

Key:
[1] = target: T1, Muscarinic acetylcholine receptor M1 (Homo sapiens) (UniProt P11229); experiment: Displacement of [3H]NMS from human muscarinic M1 receptor expressed in CHO Flp-In cells after 1 hr by microbeta liquid scintillation counting-based radioligand binding assay; type: cell-based
T1 sequence (whole entry): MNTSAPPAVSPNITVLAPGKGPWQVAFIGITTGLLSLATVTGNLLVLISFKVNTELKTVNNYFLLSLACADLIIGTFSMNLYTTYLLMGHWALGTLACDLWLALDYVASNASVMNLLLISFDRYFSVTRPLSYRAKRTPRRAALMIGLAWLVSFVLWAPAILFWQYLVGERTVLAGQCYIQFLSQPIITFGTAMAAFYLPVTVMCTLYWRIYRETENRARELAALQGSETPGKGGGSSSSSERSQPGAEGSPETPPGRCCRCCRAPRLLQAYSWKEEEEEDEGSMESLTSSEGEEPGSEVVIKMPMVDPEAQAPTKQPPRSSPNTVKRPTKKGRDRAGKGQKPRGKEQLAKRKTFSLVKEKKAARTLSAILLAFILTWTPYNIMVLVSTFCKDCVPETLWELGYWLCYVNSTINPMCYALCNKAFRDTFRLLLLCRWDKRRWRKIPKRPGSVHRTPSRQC
Outline: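 Intact adherent Flp-In CHO cells expressing hM1 (10⁴ cells/well), incubated with 0.2 nM [3H]NMS, varying ACh and modulator in HEPES-buffered saline pH 7.4 for 1 h at 37 °C. Washed with ice-cold 0.9% NaCl, then scintillation counted. Fitted to an allosteric ternary complex model with [3H]NMS KA 0.2 nM. Mean ± SEM, ≥3 experiments in duplicate.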

[2] = target: T1, Muscarinic acetylcholine receptor M1 (Homo sapiens); experiment: Allosteric agonist activity at human muscarinic M1 receptor expressed in CHO Flp-In cells assessed as intrinsic activity measured as IP1 accumulation after 1 hr by HTRF method; type: functional, cell-based
Outline: (§1)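 Suspended Flp-In CHO cells stably expressing hM1, stimulated at 10⁶ cells/ml in HEPES buffer with 50 mM LiCl, pH 7.4, using increasing ACh with or without increasing modulator, 1 h at 37 °C, 5% CO2. IP1 read by HTRF (665/590 nm ratio). Curves fitted globally to the operational model of allosterism, with KB fixed from binding. Mean ± SEM, ≥3 experiments in duplicate.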

[3] = target: T1, Muscarinic acetylcholine receptor M1 (Homo sapiens); experiment: Positive allosteric modulation of human muscarinic M1 receptor expressed in CHO Flp-In cells assessed as functional cooperativity with acetylcholine measured as IP1 accumulation after 1 hr by HTRF method; type: cell-based; outline: as §1

Row | Kb [1] [µM] | pKb [1] | Intrinsic activity [2] | log(IA) [2] | log(activity) [3] | SMILES
1 | 27 | 4.57 | 0.47 | -0.33 | 1.93 | CC(C)n1cc(-c2ccc(COc3ccccc3-c3ccn([C@H]4CCCC[C@@H]4O)c(=O)c3)cc2)cn1 (racemic)
2 | 14 | 4.86 | 0.5 | -0.3 | 0.75 | CCCCn1cc(-c2ccc(COc3ccccc3-c3ccn([C@H]4CCCC[C@@H]4O)c(=O)c3)cc2)cn1 (racemic)
3 | 23 | 4.64 | 0.3 | -0.52 | 1.78 | CCCn1cc(-c2ccc(COc3ccccc3-c3ccn([C@H]4CCCC[C@@H]4O)c(=O)c3)cc2)cn1 (racemic)
4 | 41 | 4.38 | 0.89 | -0.05 | 2.26 | CCn1cc(-c2ccc(COc3ccccc3-c3ccn([C@H]4CCCC[C@@H]4O)c(=O)c3)cc2)cn1 (racemic)
5 | 87 | 4.06 | 0.54 | -0.26 | 0.96 | COC(=O)c1ccc(COc2ccccc2-c2ccn([C@H]3CCCC[C@@H]3O)c(=O)c2)cc1 (racemic)
6 | 100 | 3.99 | 0.15 | -0.82 | 0.52 | COC(=O)c1cccc(COc2ccccc2-c2ccn([C@H]3CCCC[C@@H]3O)c(=O)c2)c1 (racemic)
7 | 52 | 4.28 | 0.08 | -1.1 | 0.8 | COc1ccc(COc2ccccc2-c2ccn([C@H]3CCCC[C@@H]3O)c(=O)c2)cc1 (racemic)
8 | 65 | 4.19 | 1.45 | 0.16 | 0.84 | COc1cccc(COc2ccccc2-c2ccn([C@H]3CCCC[C@@H]3O)c(=O)c2)c1 (racemic)
9 | 66 | 4.18 | 0.44 | -0.36 | 1.44 | Cn1cc(-c2ccc(CNc3ccccc3-c3ccn([C@H]4CCCC[C@@H]4O)c(=O)c3)cc2)cn1 (racemic)
10 | 42 | 4.38 | 1.34 | 0.13 | -0.41 | Cn1cc(-c2ccc(COc3c(F)ccc(F)c3-c3ccn([C@H]4CCCC[C@@H]4O)c(=O)c3)cc2)cn1 (racemic)
11 | 13 | 4.88 | 2.51 | 0.4 | 2.75 | Cn1cc(-c2ccc(COc3ccccc3-c3cc(=O)n([C@H]4CCCC[C@@H]4O)cn3)cc2)cn1 (racemic)
12 | 31 | 4.51 | 0.43 | -0.37 | 1.93 | Cn1cc(-c2ccc(COc3ccccc3-c3ccn([C@H]4CCCC[C@@H]4O)c(=O)c3)c(F)c2)cn1 (racemic)
13 | 32 | 4.5 | – | -3 | 2.15 | Cn1cc(-c2ccc(COc3ccccc3-c3ccn([C@H]4CCCC[C@@H]4O)c(=O)c3)cn2)cn1 (racemic)
14 | 14 | 4.85 | 0.19 | -0.73 | 0.49 | N#Cc1ccc(COc2ccccc2-c2ccn([C@H]3CCCC[C@@H]3O)c(=O)c2)cc1 (racemic)
15 | 87 | 4.06 | 0.25 | -0.59 | 0.88 | N#Cc1cccc(COc2ccccc2-c2ccn([C@H]3CCCC[C@@H]3O)c(=O)c2)c1 (racemic)
16 | 22 | 4.66 | 0.89 | 0.05 | 2.36 | NC(=O)c1ccc(COc2ccccc2-c2ccn([C@H]3CCCC[C@@H]3O)c(=O)c2)cc1 (racemic)
17 | 91 | 4.04 | – | -3 | 0.87 | NC(=O)c1cccc(COc2ccccc2-c2ccn([C@H]3CCCC[C@@H]3O)c(=O)c2)c1 (racemic)
18 | 91 | 4.04 | 0.2 | -0.69 | 1.08 | O=C(O)c1cccc(COc2ccccc2-c2ccn([C@H]3CCCC[C@@H]3O)c(=O)c2)c1 (racemic)
19 | 21 | 4.67 | 0.74 | -0.13 | 0.47 | O=c1cc(-c2ccccc2NCc2ccc(-c3cccnc3)cc2)ccn1[C@H]1CCCC[C@@H]1O (racemic)

Row | Kb [1] [µM] | pKb [1] | Intrinsic activity [2] | log(IA) [2] | log(activity) [3] | SMILES
20 | – | 3.86 | 1.1 | 0.04 | 0.68 | O=c1cc(-c2ccccc2NCc2ccc(-c3cncnc3)cc2)ccn1[C@H]1CCCC[C@@H]1O (racemic)
21 | 10 | 4.99 | 1.38 | 0.14 | 1.09 | O=c1cc(-c2ccccc2OCc2ccc(-c3ccccc3)cc2)ccn1[C@H]1CCCC[C@@H]1O (racemic)
22 | 19 | 4.72 | 0.38 | -0.42 | 1.29 | O=c1cc(-c2ccccc2OCc2ccc(-c3cccnc3)cc2)ccn1[C@H]1CCCC[C@@H]1O (racemic)
23 | 11 | 4.95 | 0.43 | -0.37 | 1.01 | O=c1cc(-c2ccccc2OCc2ccc(-c3ccncc3)cc2)ccn1[C@H]1CCCC[C@@H]1O (racemic)
24 | 28 | 4.56 | 1.1 | 0.04 | 0.68 | O=c1cc(-c2ccccc2OCc2ccc(-c3cn[nH]c3)cc2)ccn1[C@H]1CCCC[C@@H]1O (racemic)
25 | 35 | 4.45 | 0.16 | -0.8 | 1.34 | O=c1cc(-c2ccccc2OCc2ccc(-c3cncnc3)cc2)ccn1[C@H]1CCCC[C@@H]1O (racemic)
26 | 4 | 5.45 | 0.38 | -0.42 | 1.92 | O=c1cc(-c2ccccc2OCc2ccc(-c3cnn(C4CCCC4)c3)cc2)ccn1[C@H]1CCCC[C@@H]1O (racemic)
27 | 2 | 5.67 | 0.51 | -0.29 | 0.63 | O=c1cc(-c2ccccc2OCc2ccc(-c3cnn(C4CCCCC4)c3)cc2)ccn1[C@H]1CCCC[C@@H]1O (racemic)
28 | 7 | 5.13 | – | -3 | 0.58 | O=c1cc(-c2ccccc2OCc2ccc(-c3cnn(CC4CC4)c3)cc2)ccn1[C@H]1CCCC[C@@H]1O (racemic)
29 | 37 | 4.43 | 0.77 | -0.11 | 2.49 | O=c1cc(-c2ccccc2OCc2ccc(-c3cnn(CCO)c3)cc2)ccn1[C@H]1CCCC[C@@H]1O (racemic)
30 | 28 | 4.56 | 0.57 | -0.24 | 1.61 | O=c1cc(-c2ccccc2OCc2ccc(-c3ncco3)cc2)ccn1[C@H]1CCCC[C@@H]1O (racemic)
31 | 11 | 4.96 | 0.45 | -0.35 | 0.8 | O=c1cc(-c2ccccc2OCc2ccc(-c3nccs3)cc2)ccn1[C@H]1CCCC[C@@H]1O (racemic)
32 | 36 | 4.44 | 0.77 | -0.11 | 0.4 | O=c1cc(-c2ccccc2OCc2ccc(C(F)(F)F)cc2)ccn1[C@H]1CCCC[C@@H]1O (racemic)
33 | 60 | 4.22 | 1 | 0 | 1.15 | O=c1cc(-c2ccccc2OCc2ccc(F)cc2)ccn1[C@H]1CCCC[C@@H]1O (racemic)
34 | 30 | 4.53 | 1.02 | 0.01 | 0 | O=c1cc(-c2ccccc2OCc2cccc(C(F)(F)F)c2)ccn1[C@H]1CCCC[C@@H]1O (racemic)
35 | 41 | 4.38 | 0.78 | -0.11 | 0.85 | O=c1cc(-c2ccccc2OCc2cccc(F)c2)ccn1[C@H]1CCCC[C@@H]1O (racemic)
36 | 28 | 4.55 | 0.58 | -0.24 | 0.94 | O=c1cc(-c2ccccc2OCc2ccccc2)ccn1[C@H]1CCCC[C@@H]1O (racemic)
37 | 30 | 4.52 | 0.44 | -0.36 | 0.62 | O=c1cc(-c2ccccc2OCc2ccccc2F)ccn1[C@H]1CCCC[C@@H]1O (racemic)
